Measured values pooled from the literature.
Each line is one published result; the experiments were not run side by side.
Read-out: enzyme activity
ABL1: Tyrosine-protein kinase ABL1 (ABL1, Homo sapiens, UniProt P00519)
ABL1 Q252H: Tyrosine-protein kinase ABL1 (ABL1, Homo sapiens, UniProt P00519, Q252H)

SMILES	target	action	technique	tested at	remaining activity
CC(C)(C)c1nc(-c2cccc(NS(=O)(=O)c3c(F)cccc3F)c2F)c(-c2ccnc(N)n2)s1	ABL1	inhibitor	radiometric	1 µM	94%
Cc1[nH]c(/C=C2\C(=O)Nc3ccc(F)cc32)c(C)c1C(=O)N[C@H]1CCN(C(=O)N(C)C)C1	ABL1	inhibitor		0.1 µM	104%
COc1cc(Cl)c(C(=O)N[C@@H](CN[C@H]2CC[C@@H](N)CC2)Cc2ccc(C#N)cc2)cc1-c1ccc(CN[C@H](C)c2ccc(C)cc2)o1	ABL1	inhibitor		1 µM	96%
CCCOc1ccc(OC)c(F)c1C(=O)c1ccc(C(=O)N[C@@H]2CNC[C@H]2NC(=O)c2ccc3[nH]ncc3c2)cc1	ABL1 Q252H	inhibitor		10 µM	76%
COc1cc(Nc2cnc(C#N)c(O[C@H](C)CN(C)C)n2)ncc1-c1cnn(C)c1	ABL1	inhibitor	radiometric	10 µM	58%
Cc1ccc(NC(=O)c2ccc(C)c(C(F)(F)F)c2)cc1C#Cc1nn(C2CCC(O)CC2)c2ncnc(N)c12 (centres unmarked)	Tyrosine-protein kinase ABL1 (ABL1, Homo sapiens, UniProt P00519, M351T)			10 µM	0%
Cc1cnc(NC2CCOCC2)nc1-n1cnc(C(=O)NC(CN)c2cc(F)cc(Cl)c2)c1 (centres unmarked)	ABL1 Q252H	inhibitor	radiometric	1 µM	91%
Cc1sc(C(=O)NC2COC2)cc1-n1cc(NC(=O)Nc2c(F)cccc2Cl)cn1	ABL1	inhibitor		10 µM	102%
